According to ChEMBL document CHEMBL1121800, “Fibrin Polymerization. 1. Alkylating peptide inhibitors of fibrin polymerization” (1981):
Where a SMILES comes first, the peptide text is derived from it. [ ]: non-standard residue; d: D form. The star is where a group is joined. Phe(4-NO2) = N[C@@H](Cc1ccc([N+](=O)[O-])cc1)C(=O)O; Chlorambucil = O=C(CCCc1ccc(N(CCCl)CCCl)cc1)*; Phe(4-NH2) = Nc1ccc(C[C@H](N)C(=O)O)cc1

How the values were obtained:
Type in all cases: functional
[1] = Compound was evaluated for its ability to inhibit the thrombin-initiated clotting time of citreated human plasma.; set-up: concentration or dose not given beside the values
Outline: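 Bovine thrombin in saline, dosed to give a 20 s clot, added to 200 µL citrated human plasma plus 100 µL saline containing peptide at 37 °C. Time to first clot recorded. Chlorambucil peptides came from DMSO stock diluted in saline; optional 15 min, 4 °C preincubation with plasma or thrombin. Molar activity from dose-response slope versus reference, with molarity from amino acid analysis.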

Homo sapiens = species on record: Homo sapiens; assay: Compound was evaluated for its ability to inhibit fibrin polymerization.; set-up: concentration or dose not given beside the values; conditions: dose or concentration not given here
Outline: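 Fibrin monomer from human fibrinogen (8.3 mg protein/mL solution) diluted into phosphate buffer (80 mM, pH 6.3) containing peptide; reaggregation followed at 350 nm. Optional preincubation: peptide in 1 M NaBr/0.05 M NaOAc pH 5.3 with monomer, 15 min, room temperature, before buffer addition. Molar activity from linear dose-response slope versus reference tetrapeptide, averaged values.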

[2] = target: Prothrombin (Homo sapiens) (UniProt P00734); assay: Compound was evaluated for its ability to inhibit thrombin catalyzed amidolysis.; set-up: concentration or dose not given beside the values; conditions: concentration not given here
Outline: (§1)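 Thrombin (0.5 unit) at 37 °C with 0.25 mL of 1 mM Tos-Gly-Pro-Arg-p-nitroanilide, 0.25 mL saline containing 2 mg/mL peptide, and 1.5 mL saline. Chromophore read at 405 nm. Where indicated, peptide and thrombin were preincubated 15 min at 4 °C before substrate addition.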

[3] = Relative potency was determined
[4] = target: Prothrombin (Homo sapiens) (UniProt P00734); assay: Compound was evaluated for its ability to inhibit thrombin catalyzed amidolysis; conditions: concentration not given here; outline: as §1

Row | inhibition [2] [%] | inhibition [4] [%] | SMILES | Inhibition [1] [%] | inhibition (Homo sapiens) [%] | Relative potency [3]
1 |  |  | N=C(N)NCCC[C@H](NC(=O)[C@@H]1CCCN1C(=O)CNC(=O)CCCc1ccc(N(CCCl)CCCl)cc1)C(=O)N1CCC[C@H]1C(=O)O (Chlorambucil-GPRP-OH) | 0 |  | 
2 | 0 |  | NCC(=O)N1CCC[C@H]1C(=O)N[C@@H](CCCN=C(N)N)C(=O)N1CCC[C@H]1C(=O)N[C@@H](Cc1ccc([N+](=O)[O-])cc1)C(=O)O (stereo in doubt; 10) [listing 1 of 2 here] |  | 88 | 0.83
3 | 0 |  | NCC(=O)N1CCC[C@H]1C(=O)N[C@@H](CCCN=C(N)N)C(=O)N[C@@H](Cc1ccc(N)cc1)C(=O)O (H-GPR[Phe(4-NH2)]-OH) | 5 | 22 | 0.22
4 | 0 |  | NCC(=O)N1CCC[C@H]1C(=O)N[C@@H](CCCN=C(N)N)C(=O)N1CCC[C@H]1C(=O)N[C@@H](Cc1ccc(N)cc1)C(=O)O (H-GPRP[Phe(4-NH2)]-OH) | 81 | 105 | 
5 |  |  | NCC(=O)N1CCC[C@H]1C(=O)N[C@@H](CCCN=C(N)N)C(=O)N[C@@H](Cc1ccc([N+](=O)[O-])cc1)C(=O)O (stereo in doubt; 9) [listing 1 of 2 here] | 2 |  | 
6 |  |  | N=C(N)NCCC[C@H](NC(=O)CCCc1ccc(N(CCCl)CCCl)cc1)C(=O)N1CCC[C@H]1C(=O)O | 0 |  | 
7 |  |  | NCC(=O)N1CCC[C@H]1C(=O)N[C@@H](CCCN=C(N)N)C(=O)N[C@@H](Cc1ccc([N+](=O)[O-])cc1)C(=O)O (stereo in doubt; 19) [listing 1 of 2 here] | 14 |  | 
8 |  |  | N=C(N)NCCC[C@H](NC(=O)[C@@H]1CCCN1C(=O)CCCc1ccc(N(CCCl)CCCl)cc1)C(=O)N1CCC[C@H]1C(=O)O | 0 |  | 
9 | 0 |  | NCC(=O)N1CCC[C@H]1C(=O)N[C@@H](CCCN=C(N)N)C(=O)N[C@@H](Cc1ccc([N+](=O)[O-])cc1)C(=O)O (stereo in doubt; 19) [listing 2 of 2 here] |  |  | 
10 | 0 |  | NCC(=O)N[C@@H](Cc1ccc([N+](=O)[O-])cc1)C(=O)N[C@@H](CCCN=C(N)N)C(=O)N1CCC[C@H]1C(=O)O (H-G[Phe(4-NO2)]RP-OH) | 10 |  | 
11 | 0 |  | NCC(=O)N1CCC[C@H]1C(=O)N[C@@H](Cc1ccc([N+](=O)[O-])cc1)C(=O)N1CCC[C@H]1C(=O)O (H-GP[Phe(4-NO2)]P-OH) | 0 |  | 
12 |  | 0 | NCC(=O)N1CCC[C@H]1C(=O)N[C@@H](CCCN=C(N)N)C(=O)N1CCC[C@H]1C(=O)O | 100 | 100 | 
13 | 0 |  | NCC(=O)N1CCC[C@H]1C(=O)N[C@@H](CCCN=C(N)N)C(=O)N1CCC[C@H]1C(=O)N[C@@H](Cc1ccc([N+](=O)[O-])cc1)C(=O)O (stereo in doubt; 20) |  |  | 
14 |  |  | NCC(=O)N1CCC[C@H]1C(=O)N[C@@H](CCCN=C(N)N)C(=O)N1CCC[C@H]1C(=O)N[C@@H](Cc1ccc([N+](=O)[O-])cc1)C(=O)O (stereo in doubt; 10) [listing 2 of 2 here] | 73 |  | 
15 | 0 |  | NCC(=O)N1CCC[C@H]1C(=O)N[C@@H](CCCN=C(N)N)C(=O)N[C@@H](Cc1ccc([N+](=O)[O-])cc1)C(=O)O (stereo in doubt; 9) [listing 2 of 2 here] |  | 0 | 
